Source: ChEMBL document CHEMBL1131948, “Design, synthesis, and evaluation of azapeptides as substrates and inhibitors for human rhinovirus 3C protease” (Bioorg Med Chem Lett, 1999)
The source made the active and inactive calls. The calls are words filed in the database; no cut-off is given here. Where a SMILES comes first, the peptide text is derived from it. The star is where a group is joined. Boc = CC(C)(C)OC(=O)*; X1 = c1ccc(O*)cc1

Tests used:
[1] = target: T1, Human rhinovirus A protease (Human rhinovirus sp.) (UniProt Q4U254); test: Inhibitory activity against human rhinovirus 3C protease (HRV-14 3Cpro); Inactive
T1 sequence (whole entry): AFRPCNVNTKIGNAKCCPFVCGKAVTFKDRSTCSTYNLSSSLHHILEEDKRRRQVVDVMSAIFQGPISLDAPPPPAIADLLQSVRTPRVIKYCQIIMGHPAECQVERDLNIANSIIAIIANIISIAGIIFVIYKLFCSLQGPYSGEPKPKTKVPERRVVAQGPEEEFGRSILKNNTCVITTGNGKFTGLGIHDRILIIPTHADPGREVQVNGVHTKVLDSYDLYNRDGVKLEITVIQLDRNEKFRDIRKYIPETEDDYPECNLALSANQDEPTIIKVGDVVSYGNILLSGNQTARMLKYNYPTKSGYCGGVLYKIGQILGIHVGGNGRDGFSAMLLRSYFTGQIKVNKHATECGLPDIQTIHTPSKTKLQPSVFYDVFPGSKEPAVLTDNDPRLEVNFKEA
Outline: (§1)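 HRV-14 3C protease (0.75-3.3 µM) was preincubated with compound in 25 mM HEPES, 150 mM NaCl, 1 mM EDTA, pH 7.5, at 28-30 °C. Aliquots were taken periodically and diluted 13-fold into buffer containing 250 µM EALFQ-pNA, and absorbance was read at 405 nm. Activity is expressed relative to a no-inhibitor control, with the earliest point taken about 10-15 s after mixing.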

[2] = target: T1, Human rhinovirus A protease (Human rhinovirus sp.); test: Inhibitory activity against human rhinovirus 3C protease at a concentration of 150 uM (HRV-14 3Cpro); outline: as §1
[3] = target: T1, Human rhinovirus A protease (Human rhinovirus sp.); test: Inhibitory activity against human rhinovirus 3C protease (HRV-14 3Cpro) at a concentration of 100 uM after 60 min of incubation; design: scale not given: the % may be the effect or the level left; outline: as §1
[4] = target: T1, Human rhinovirus A protease (Human rhinovirus sp.); test: Inhibitory activity against human rhinovirus 3C protease (HRV-14 3Cpro) at a concentration of 150 uM after 30 min of incubation; design: scale not given: the % may be the effect or the level left; outline: as §1
[5] = target: T1, Human rhinovirus A protease (Human rhinovirus sp.); test: Inhibitory activity against human rhinovirus 3C protease (HRV-14 3Cpro) at a concentration of 150 uM after 110 min of incubation; design: scale not given: the % may be the effect or the level left; outline: as §1
[6] = target: T1, Human rhinovirus A protease (Human rhinovirus sp.); test: Inhibitory activity against human rhinovirus 3C protease (HRV-14 3Cpro) at a concentration of 150 uM after 90 min of incubation; design: scale not given: the % may be the effect or the level left; outline: as §1
[7] = target: T1, Human rhinovirus A protease (Human rhinovirus sp.); test: Inhibitory activity against human rhinovirus 3C protease (HRV-14 3Cpro) at a concentration of 50 uM; design: scale not given: the % may be the effect or the level left; outline: as §1
[8] = target: T1, Human rhinovirus A protease (Human rhinovirus sp.); test: Inhibitory activity against human rhinovirus 3C protease (HRV-14 3Cpro) at a concentration of 150 uM after 15 min of incubation; design: scale not given: the % may be the effect or the level left; outline: as §1
[9] = target: T1, Human rhinovirus A protease (Human rhinovirus sp.); test: Inhibitory activity against human rhinovirus 3C protease (HRV-14 3Cpro) at a concentration of 100 uM after 75 min of incubation; design: scale not given: the % may be the effect or the level left; outline: as §1
[10] = target: T1, Human rhinovirus A protease (Human rhinovirus sp.); test: Inhibitory activity against human rhinovirus 3C protease (HRV-14 3Cpro) at a concentration of 50 uM after 45 min of incubation; design: scale not given: the % may be the effect or the level left; outline: as §1
[11] = target: T1, Human rhinovirus A protease (Human rhinovirus sp.); test: Inhibitory activity against human rhinovirus 3C protease (HRV-14 3Cpro) at a concentration of 50 uM after 30 min of incubation; design: scale not given: the % may be the effect or the level left; outline: as §1
[12] = target: T1, Human rhinovirus A protease (Human rhinovirus sp.); test: Inhibitory activity against human rhinovirus 3C protease (HRV-14 3Cpro) at a concentration of 150 uM; design: scale not given: the % may be the effect or the level left; outline: as §1
[13] = target: T1, Human rhinovirus A protease (Human rhinovirus sp.); test: Inhibitory activity against human rhinovirus 3C protease (HRV-14 3Cpro) at a concentration of 100 uM; design: scale not given: the % may be the effect or the level left; outline: as §1
[14] = target: T1, Human rhinovirus A protease (Human rhinovirus sp.); test: Inhibitory activity against human rhinovirus 3C protease (HRV-14 3Cpro) at a concentration of 100 uM after 45 min of incubation; design: scale not given: the % may be the effect or the level left; outline: as §1
[15] = target: T1, Human rhinovirus A protease (Human rhinovirus sp.); test: Inhibitory activity against human rhinovirus 3C protease (HRV-14 3Cpro) at a concentration of 150 uM after 60 min of incubation; design: scale not given: the % may be the effect or the level left; outline: as §1
[16] = target: T1, Human rhinovirus A protease (Human rhinovirus sp.); test: Inhibitory activity against human rhinovirus 3C protease (HRV-14 3Cpro) at a concentration of 100 uM after 30 min of incubation; design: scale not given: the % may be the effect or the level left; outline: as §1
[17] = target: T1, Human rhinovirus A protease (Human rhinovirus sp.); test: Inhibitory activity against human rhinovirus 3C protease (HRV-14 3Cpro) at a concentration of 100 uM after 110 min of incubation; design: scale not given: the % may be the effect or the level left; outline: as §1
[18] = target: T1, Human rhinovirus A protease (Human rhinovirus sp.); test: Inhibitory activity against human rhinovirus 3C protease (HRV-14 3Cpro) at a concentration of 150 uM after 75 min of incubation; design: scale not given: the % may be the effect or the level left; outline: as §1
[19] = target: T1, Human rhinovirus A protease (Human rhinovirus sp.); test: Inhibitory activity against human rhinovirus 3C protease (HRV-14 3Cpro) at a concentration of 100 uM after 15 min of incubation; design: scale not given: the % may be the effect or the level left; outline: as §1
[20] = target: T1, Human rhinovirus A protease (Human rhinovirus sp.); test: Inhibitory activity against human rhinovirus 3C protease (HRV-14 3Cpro) at a concentration of 50 uM after 15 min of incubation; design: scale not given: the % may be the effect or the level left; outline: as §1

**Q.** How did the Activity [1] turn out when CC(C)(C)OC(=O)N[C@@H](Cc1ccccc1)C(=O)NN(CCC(N)=O)C(=O)Oc1ccccc1 was run?
**A.** inactive

**Q.** For CC(C)C[C@H](NC(=O)[C@@H](NC(=O)OC(C)(C)C)C(C)C)C(=O)N[C@@H](Cc1ccccc1)C(=O)NN(CCC(N)=O)C(=O)OCC(Cl)(Cl)Cl, which Activity [1] is on record?
**A.** inactive

**Q.** How did the k [2] turn out when CC(C)C[C@H](NC(=O)[C@@H](NC(=O)OC(C)(C)C)C(C)C)C(=O)N[C@@H](Cc1ccccc1)C(=O)NCC(=O)Oc1ccccc1 (Boc-VLFG-X1) was run?
**A.** 0.009 min⁻¹

**Q.** For CC(C)C[C@H](NC(=O)[C@@H](NC(=O)OC(C)(C)C)C(C)C)C(=O)N[C@@H](Cc1ccccc1)C(=O)NN(CCC(N)=O)C(=O)Oc1ccccc1, which Activity [3] is on record?
**A.** 90%

**Q.** What about the Activity [4] of the same compound?
**A.** 13%

**Q.** What about the Activity [5] of the same compound?
**A.** 85%

**Q.** And the Activity [6]?
**A.** 70%

**Q.** And the Activity [7]?
**A.** 23%

**Q.** And the Activity [8]?
**A.** 10%

**Q.** And the Activity [9]?
**A.** 95%

**Q.** What about the Activity [10] of the same compound?
**A.** 85%

**Q.** What about the Activity [11] of the same compound?
**A.** 75%

**Q.** And the Activity [12]?
**A.** 5%

**Q.** And the Activity [13]?
**A.** 18%

**Q.** And the Activity [14]?
**A.** 62%

**Q.** And the Activity [15]?
**A.** 20%

**Q.** And the Activity [16]?
**A.** 28%

**Q.** What about the Activity [17] of the same compound?
**A.** 95%

**Q.** What about the Activity [18] of the same compound?
**A.** 45%

**Q.** And the Activity [19]?
**A.** 18%

**Q.** What about the Activity [20] of the same compound?
**A.** 40%

**Q.** For CC(C)C[C@H](NC(=O)[C@@H](NC(=O)OC(C)(C)C)C(C)C)C(=O)N[C@@H](Cc1ccccc1)C(=O)NN(CCC(N)=O)C(=O)OCc1ccccc1, which Activity [1] is on record?
**A.** inactive
